Drawing on the array DNA melting data of Ke et al. (doi:10.1101/2024.01.08.574731), this text covers folding enthalpy and Tm for 37 sequences.

The nature of data set [1]: folding enthalpy; higher = less favourable; fluorescence melt of hairpins on a sequencing array, two-state fit. The settings on record: sodium 0.088 M. A digest of the protocol:
(§1)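 Melting temperature and folding enthalpy were derived from bootstrapped two-state fits. The fitted temperatures were raised by 9.35 °C to agree with UV melts, and four replicates were combined by inverse variance. The underlying data were Cy3 fluorescence images of library hairpins, with annealed Cy3 and quencher oligos, on a sequenced MiSeq flow cell in 50 mM Na-HEPES pH 8.0, 25 mM NaCl, taken in 2.5 °C steps up to 60 °C, normalised to pre-quench Cy3 and to control constructs.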

A short description of data set [2]: melting temperature; fluorescence melt of hairpins on a sequencing array, two-state fit, raised by 9.35 °C to match UV melts. The settings on record: sodium 0.088 M. A digest of the protocol: as §1

GCGTTGATACGC ((((....)))): the folding enthalpy in data set [1] was -23.1 kcal/mol. For the same sequence, in data set [2], the Tm amounted to 53.1 °C.

Turning to GCGTTGCGAAAGCATAGC ((..(((....)))..)), in data set [1], the folding enthalpy was -26.5 kcal/mol. For the same sequence, the Tm in data set [2] was determined as 58.4 °C.

As to GCGTTGGGAAACTGACGC ((((..(....)..)))), the folding enthalpy in data set [1] was -35.3 kcal/mol. The Tm in data set [2] was determined as 49.7 °C.

As for GCGTTGTCACGC ((((....)))), in data set [1], the folding enthalpy is -22.4 kcal/mol. The Tm in data set [2] stood at 52.2 °C.

Take GCGTTTCAACGC ((((....)))): the folding enthalpy in data set [1] was -27.6 kcal/mol. Also, the Tm in data set [2] turned out to be 60.2 °C.

With GCGTTTCACGC ((((...)))), the folding enthalpy in data set [1] was -34.8 kcal/mol. Also, the Tm in data set [2] came to 59.1 °C.

Regarding GCGTTTCCACGC ((((....)))), the folding enthalpy in data set [1] is -22.6 kcal/mol. The Tm in data set [2] turned out to be 53.5 °C.

Regarding GCGTTTCGAAAGAACGC (((.(((....)))))), in data set [1], the folding enthalpy was -33.8 kcal/mol. In addition, the Tm in data set [2] is 57.6 °C.

For GCGTTTGCGAAAGCACGC (((..(((....)))))), the folding enthalpy in data set [1] was -22.6 kcal/mol. In addition, the Tm in data set [2] was 55.2 °C.

With GCGTTTGGAAACAAGCGC (((.(((....))).))), the folding enthalpy in data set [1] is -45.6 kcal/mol. Moreover, the Tm in data set [2] worked out at 54.6 °C.

Turning to GCGTTTGGAAACGAACGC (((((.(....).))))), the folding enthalpy in data set [1] was -61.3 kcal/mol. In addition, the Tm in data set [2] was 55.7 °C.

GCGTTTTAACGC ((((....)))): the folding enthalpy in data set [1] was -26.5 kcal/mol. The Tm in data set [2] was determined as 57.7 °C.

Consider GCTAAAGCGAAAGCTAGC (((..(((....)))))), for which, in data set [1], the folding enthalpy is -21.4 kcal/mol. The Tm in data set [2] is 47.3 °C.

With GCTAACCCGAAAGGGAGC (((..(((....)))))), the folding enthalpy in data set [1] was -15.6 kcal/mol. Moreover, the Tm in data set [2] was found to be 41.1 °C.

As to GCTAACGAAAGTTATAGC ((((((....)))..))), the folding enthalpy in data set [1] is -24.2 kcal/mol. The Tm in data set [2] was found to be 36 °C.

As for GCTAACGAAAGTTGTAGC ((((((....)))..))), the folding enthalpy in data set [1] was -20.6 kcal/mol. The Tm in data set [2] worked out at 38.3 °C.

Take GCTAACGAAAGTTTGAGC ((((((....)))..))): in data set [1], the folding enthalpy is -15.6 kcal/mol. Moreover, the Tm in data set [2] stood at 32.6 °C.

With GCTAACGAAAGTTTTAGC ((((((....)))..))), the folding enthalpy in data set [1] is -17.4 kcal/mol. In addition, the Tm in data set [2] was found to be 33.6 °C.

On to GCTAACGCGAAAGCGAGC (((..(((....)))))), for which the folding enthalpy in data set [1] is -15.2 kcal/mol. For the same sequence, the Tm in data set [2] is 45.2 °C.

In the case of GCTAAGACGAAAGTCAGC (((..(((....)))))), in data set [1], the folding enthalpy is -20.4 kcal/mol. For the same sequence, the Tm in data set [2] was found to be 44.3 °C.

For GCTAAGCGAAAGCAAAGC (((..((....))..))), in data set [1], the folding enthalpy is -17.5 kcal/mol. The Tm in data set [2] is 40.8 °C.

On to GCTAAGCGAAAGCACAGC (((..((....))..))), for which the folding enthalpy in data set [1] is -21.7 kcal/mol. Moreover, the Tm in data set [2] came out at 42.7 °C.

For the sequence GCTAAGCGAAAGCAGAGC (((..((....))..))), the folding enthalpy in data set [1] was -23.9 kcal/mol. Besides, in data set [2], the Tm came to 43.4 °C.

Regarding GCTAAGCGAAAGCATAGC ((((.((....)).)))), in data set [1], the folding enthalpy is -27 kcal/mol. For the same sequence, the Tm in data set [2] was 54.8 °C.

As for GCTAAGCGAAAGCTAAGC (((.(((....))).))), the folding enthalpy in data set [1] was -41.1 kcal/mol. Also, the Tm in data set [2] amounted to 51.5 °C.

As to GCTAAGCGAAAGCTATGC ((..(((....)))..)), the folding enthalpy in data set [1] was -20.4 kcal/mol. For the same sequence, the Tm in data set [2] was determined as 43.5 °C.

For GCTAAGCGAAAGCTCCGC ((..(((....)))..)), the folding enthalpy in data set [1] was -10.6 kcal/mol. In data set [2], the Tm came out at 26.9 °C.

For GCTAAGCGAAAGCTGAGC (((.(((....))).))), the folding enthalpy in data set [1] was -42.3 kcal/mol. For the same sequence, the Tm in data set [2] is 56.1 °C.

As to GCTAAGTCGAAAGACAGC (((..(((....)))))), the folding enthalpy in data set [1] is -20.2 kcal/mol. Also, the Tm in data set [2] was 41.2 °C.

As to GCTAATACGAAAGTAAGC (((..(((....)))))), in data set [1], the folding enthalpy was -14.1 kcal/mol. The Tm in data set [2] came out at 29.5 °C.

For GCTAATCCGAAAGGAAGC (((..(((....)))))), in data set [1], the folding enthalpy is -16.5 kcal/mol. In data set [2], the Tm came out at 33.1 °C.

For the sequence GCTAATCGAAAGATAAGC (((.(((....))).))), the folding enthalpy in data set [1] was -26.2 kcal/mol. In addition, in data set [2], the Tm worked out at 42.8 °C.

As for GCTAATCGAAAGATGAGC (((.(((....))).))), the folding enthalpy in data set [1] was -31.4 kcal/mol. Further, the Tm in data set [2] is 47.8 °C.

As to GCTACAGGAAACTGTAAC (.(((((....))))).), in data set [1], the folding enthalpy was -12.8 kcal/mol. The Tm in data set [2] was found to be 30.3 °C.

As for GCTACAGGAAACTGTAGC (((((((....))))))), the folding enthalpy in data set [1] is -47.9 kcal/mol. The Tm in data set [2] stood at 63.7 °C.

Take GCTACCCCGAAAGGGAGC (((..(((....)))))): in data set [1], the folding enthalpy is -22.8 kcal/mol. Moreover, the Tm in data set [2] stood at 46.9 °C.

Turning to GCTACCCGAAAGGGAGC (((.(((....)))))), in data set [1], the folding enthalpy was -23.1 kcal/mol. In addition, in data set [2], the Tm was determined as 55.5 °C.
